Columns and labels:
[1] = test system: Plasmodium falciparum; test: Antimalarial activity against Plasmodium falciparum K1; format: functional, organism-based
Method in brief: (§1)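 Parasites kept in continuous culture in human erythrocytes (2–5%) in RPMI 1640 with 25 mM HEPES, 32 mM NaHCO3 and 10% human serum, gassed 3% O2/4% CO2/93% N2. 48 h assay: 1% initial parasitemia, 5% hematocrit, ethanol stocks (final <1% ethanol); [3H]hypoxanthine added after 24 h at 37 °C, counted after further 24 h. IC50 by probit interpolation; triplicate.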

[2] = test system: Plasmodium falciparum; test: Antimalarial activity against Plasmodium falciparum HB3; format: functional, organism-based; method in brief: as §1

Structure (SMILES)	IC50 [1]	IC50 [2]
C[C@@H]1CCC2[C@@H](C)[C@@H](OCc3ccc(CN4CCCC4)cc3)OC3O[C@@]4(C)CC[C@@H]1[C@]32OO4 (stereo partly specified)	2.3 nM	2.3 nM
C[C@@H]1CCC2[C@@H](C)[C@@H](OCc3ccc(CO)cc3)OC3O[C@@]4(C)CC[C@@H]1[C@]32OO4 (stereo partly specified)	4.4 nM	4.2 nM
CCNCCO[C@H]1OC2O[C@@]3(C)CC[C@H]4[C@H](C)CCC([C@H]1C)[C@@]24OO3 (stereo partly specified)	4.1 nM	4.1 nM
CNCCO[C@H]1OC2O[C@@]3(C)CC[C@H]4[C@H](C)CCC([C@H]1C)[C@@]24OO3 (stereo partly specified)	2.4 nM	2.7 nM
C[C@@H]1CCC2[C@@H](C)[C@@H](OCc3ccc(CN4CCOCC4)cc3)OC3O[C@@]4(C)CC[C@@H]1[C@]32OO4 (stereo partly specified)	35 nM	50 nM
CCN(CC)Cc1ccc(CO[C@H]2OC3O[C@@]4(C)CC[C@H]5[C@H](C)CCC([C@H]2C)[C@@]35OO4)cc1 (stereo partly specified)	1.4 nM	3.1 nM
C[C@@H]1CCC2[C@@H](C)[C@@H](OCc3ccc(CN4CCCCC4)cc3)OC3O[C@@]4(C)CC[C@@H]1[C@]32OO4 (stereo partly specified)	9.8 nM	12.2 nM
C[C@@H]1CC[C@H]2[C@@H](C)C(=O)O[C@@H]3O[C@@]4(C)CC[C@@H]1[C@]32OO4 [ARTEMISININ]	6.4 nM	7.3 nM

From ChEMBL document CHEMBL1129389, “Mechanism-based design of parasite-targeted artemisinin derivatives: synthesis and antimalarial activity of benzylamino and alkylamino ether analogues of artemisinin” (J Med Chem, 1996)
